A short description of test [1]: S. cerevisiae growth inhibition in permissive medium (OD615), pilot counter-assay for S. cerevisiae lifespan shortening project, permissive growth control (AID 705;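 active means growth inhibition above 25% in both replicates, a cutoff set 3 SD above the mean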). Particulars: OD615, 24 h, at 10 µM, hits give high values. Summed up: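 assay system = Saccharomyces cerevisiae strain carrying genetically modified DeaD replicative-lifespan system | technique = absorbance (optical density) at 615 nm | buffer or medium = permissive raffinose/galactose medium | timing = cells pre-grown 4 h, then 24 h compound exposure, 30 °C humidified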

Test [2] is described as follows: S. cerevisiae growth inhibition in restrictive medium, OD615, pilot screen, restrictive growth control, yeast lifespan reduction project (AID 706;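 active means growth inhibition above a set limit, 3 SD over mean compound inhibition, in both replicates, cut at about 43% in these data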;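 further: modified DeaD lifespan yeast strain shifted to restrictive glucose medium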). Particulars: OD615, 48 h, at 10 µM, hits give high values. Summed up:
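System: modified S. cerevisiae. Buffer or medium: CSMM-D glucose medium. Incubation: 4 h pre-growth plus 48 h compound exposure, 30 °C. Detection: absorbance (optical density) measured at 615 nm.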

A short description of test [3]: doxorubicin toxicity protection in MRP-1 cells – H69AR cells, CellTiter-Glo, duplicate, MRP-1 activator project, pilot screen (AID 807;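 active means viability increase at or above a cutoff of the median across tested compounds plus 3 SD, cut at about 8.5% in these data, passing the limit was not always enough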;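 further: compound pretreatment 18-22 h then 72 h combined with doxorubicin; 0% = doxorubicin alone and 100% = vehicle without doxorubicin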). The following applies: H69AR viability with doxorubicin, CellTiter-Glo luminescence; at 10 µM; hits give high values.
Test [4] can be described thus: viability of HCT116 without oncogenic beta-catenin – human colon tumor cells, pilot screen (AID 823;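 active means cell viability at or below a set limit in both duplicate runs, the limit being the all-compound median minus 4 SD, cut at about 23% in these data, passing the limit was not always enough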;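 further: 0% = wells killed by 20 µM Hyamine and 100% = untreated DMSO cell wells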). The following applies: HCT116 beta-catenin knockout viability, CellTiter-Glo, 60 h; at 10 µM; hits give low values.
Test [5] in a line: viability of PTEN-null HCT116 cells – cell-based, HCT116 clonal line, CellTiter-Glo, pilot screen (AID 824;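 active means viability at or below 27.92% in each of two runs, the all-compound median minus 4 SD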;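 further: 0% = 20 µM Hyamine control and 100% = vehicle cell control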). Particulars: HCT116 PTEN-deleted viability, 60 h, at 10 µM, hits give low values. In general terms: ATP-based viability assays read luminescence as a measure of living cells.
A short description of test [6]: RAM pathway blockade in budding yeast – dse1pr::URA3 reporter, 5-FOA selection, pilot screen (AID 869).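 Further: 0% = DMSO wells with no growth and 100% = 10 µM 1-NA-PP1 with full growth; RAM network block rescues cells from 5-FOA so hits raise OD615 growth.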 Particulars: S. cerevisiae dse1pr::URA3 5-FOA growth, OD615, 2 d; at 10 µM; hits give high values; strain carries analog-sensitive mutant Cbk1 kinase.
The nature of test [7]: RAM signaling pathway blockade in yeast – S. cerevisiae, Pdr1DBD-CYC8 efflux-inhibited sensitized strain, primary screen (AID 1298;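 active means RAM network inhibition above 8.4% in each of two replicates, 3 SD over the compound average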;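 further: 0% = DMSO untreated cells without growth and 100% = 10 µM 1-NA-PP1 full growth; higher means more yeast growth rescued from 5-FOA killing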). Particulars: S. cerevisiae cbk1-as DSE1-URA3 strain, 5-FOA growth OD615, 2 d; at 50 µM; hits give high values.

Values without a mark were called inactive. Records with an inconclusive call do not appear. Active and inactive are the calls of the source.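 How the source made its calls, unless noted: active means inhibition over a set limit, the all-compound mean plus 3 SD, in both replicate runs; inconclusive means over that limit in just one replicate run; inactive means at or under that limit in both runs.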

The viability is a read-out of living cells in per cent, often relative to untreated cells. The inhibition is the change of the read-out against control, counted positive when it falls. For the compound `O=C(N[C@@H](Cc1ccccc1)C(=O)O)c1cccnc1`, the growth inhibition in test [1] was -5.99%; in test [2], -10.1%. Also, the viability increase in test [3] was 0.01%. Further, the viability in test [4] is 96.1%; in test [5] it was 96.2%. Further, the inhibition in test [6] is 2.62%. Also, the RAM network inhibition in test [7] was 6.61%.
On to `CCOC(=O)N1CCN(c2ccc3nnnn3n2)CC1`, for which the growth inhibition in test [1] was -4.75%; in test [2], 1.97%. Also, the viability increase in test [3] was 0.77%. In addition, the viability in test [4] and in test [5] was 101% in each case. Further, in test [6], the inhibition is 0.275%. Moreover, the RAM network inhibition in test [7] was 0.43%.
In the case of `O=C(C1CCC(Cn2c(=O)[nH]c3ccccc3c2=O)CC1)N1CCN(c2ccccc2)CC1` (stereo not drawn), the growth inhibition in test [1] was -14.3%; in test [2] it was -1.08%. Moreover, in test [3], the viability increase was 2.93%. Also, the viability in test [4] was 82.6%; in test [5], 67.6%. The inhibition in test [6] was 1.81%. The RAM network inhibition in test [7] was 6.69%.
Turning to `CCOC(=O)c1sc(NCCNc2nc(C)c(C(=O)OCC)s2)nc1C`, the growth inhibition in test [1] is 2.36%; in test [2] it was -21.8%. In addition, the viability increase in test [3] is -3.12%. In addition, the values for the viability in test [4] and in test [5] were 94.1% and 89%, respectively. In addition, the inhibition in test [6] was 0.595%. In addition, the RAM network inhibition in test [7] was 5.86%.
In the case of `COc1ccccc1NC(=O)CSc1nnnn1C`, the growth inhibition was -4.16% in test [1] and -6.61% in test [2]. In test [3], the viability increase was -1.03%. The viability in test [4] is 105%; in test [5], 96.4%. Besides, the inhibition in test [6] was 1.37%. In test [7], the RAM network inhibition is 3.12%.
Take `Cc1c(=O)n(OCc2ccccc2)c2ccccc2[n+]1[O-]`: the growth inhibition in test [1] was -0.885%; in test [2] it was 1.5%. The viability increase in test [3] is -3.92%. The viability in test [4] is 95.9%; in test [5], 95.8%. In test [6], the inhibition was 0.09%. Moreover, in test [7], the RAM network inhibition was 9.74%.
On to `O=c1c2ccccc2c2ccccc2c(=O)n1CC1CCCO1` (stereo not drawn), for which the growth inhibition in test [1] is 2.77%; in test [2] it was 0.685%. The viability increase in test [3] was -2.2%. In addition, the results for the viability in test [4] and in test [5] were 101% and 89.6%, respectively. The inhibition in test [6] was 0.305%. In test [7], the RAM network inhibition is 12.7%.
`NC(=O)CSc1oc(-c2ccc(F)cc2)nc1S(=O)(=O)c1ccccc1`: the growth inhibition in test [1] was -6.54%; in test [2] it was -10.7%. Also, in test [3], the viability increase was -4.42%. For the same compound, the values for the viability in test [4] and in test [5] were 92.7% and 87.8%, respectively. In addition, the inhibition in test [6] is 0.73%. For the same compound, in test [7], the RAM network inhibition was 1.45%.
Regarding `CCC(Sc1nccn1C)C(=O)Nc1nnc(C)s1` (stereo not drawn), the growth inhibition was -21.2% in test [1] and 2.97% in test [2]. Moreover, in test [3], the viability increase was 5%. Besides, the values for the viability in test [4] and in test [5] were 101% and 94.2%, respectively. Further, the inhibition in test [6] was 1.58%. The RAM network inhibition in test [7] was 1.93%.
In the case of `CCOC(=O)c1c(C)[nH]c(C(=O)CSc2nnnn2-c2ccccc2)c1C`, the figures for the growth inhibition in test [1] and in test [2] were -7.16% and -0.165%, respectively. In addition, the viability increase in test [3] is -1.88%. Moreover, the viability was 100% in test [4] and 93.4% in test [5]. Also, the inhibition in test [6] is 2.31%. Besides, in test [7], the RAM network inhibition is 1.57%.
Consider `CCOc1ccc(N(CC(=O)OC)S(=O)(=O)c2c(C)noc2C)cc1`, for which the growth inhibition in test [1] is 3.84%; in test [2], -0.545%. In addition, the viability increase in test [3] was -1.21%. The viability in test [4] is 87.4%; in test [5] it was 95.1%. For the same compound, the inhibition in test [6] was -0.69%. Besides, the RAM network inhibition in test [7] is -0.31%.
Take `CCCCCCSc1nc2c(c(=O)[nH]c(=O)n2C)n1C`: the growth inhibition in test [1] is -0.55%; in test [2], 22.7%. The viability increase in test [3] is -4.63%. The values for the viability in test [4] and in test [5] were 82% and 90.3%, respectively. The inhibition in test [6] was 0.395%. For the same compound, the RAM network inhibition in test [7] was 1.1%.
Regarding `COc1ccc(C2N(c3cc(Cl)ccc3OC)C(=O)C3CCCN32)cc1OC` (stereo not drawn), the results for the growth inhibition in test [1] and in test [2] were -8.95% and -8.17%, respectively. In addition, the viability increase in test [3] is -1.86%. Besides, the viability in test [4] is 106%; in test [5], 95.9%. Moreover, in test [6], the inhibition was 1.02%. Also, the RAM network inhibition in test [7] was 7.33%.
Consider `CCn1c(-c2cc(OC)ccc2OC)csc1=Nc1c(C)n(C)n(-c2ccccc2)c1=O`, for which the figures for the growth inhibition in test [1] and in test [2] were -11.1% and -22.9%, respectively. In test [3], the viability increase is 0.28%. The viability in test [4] was 93.8%; in test [5], 92.5%. Also, the inhibition in test [6] was 1.58%. Moreover, the RAM network inhibition in test [7] is 4.62%.
Regarding `CC(C)c1cc(NC(=O)CSc2nnc(-c3ccccc3F)n2C)on1`, the growth inhibition in test [1] was -6.68%; in test [2], 2.08%. In test [3], the viability increase was 0.77%. Moreover, the values for the viability in test [4] and in test [5] were 98% and 101%, respectively. Besides, the inhibition in test [6] is 0.705%. The RAM network inhibition in test [7] is 3.69%.
Consider `O=C(Cn1cc2c(n1)CCCC2)N1CCc2ccccc21`, for which the growth inhibition in test [1] is -7.55%; in test [2], 9.02%. The viability increase in test [3] was -2.04%. For the same compound, the viability in test [4] was 66%; in test [5] it was 77.4%. For the same compound, in test [6], the inhibition is 2.28%. Besides, the RAM network inhibition in test [7] was -1.03%.
For `Cc1nc2c(c(C)nn2-c2ccccc2)c(C)c1Cl`, the results for the growth inhibition in test [1] and in test [2] were -4.98% and -5.5%, respectively. Also, the viability increase in test [3] is -2.73%. For the same compound, the viability in test [4] is 88.6%; in test [5], 87.9%. Also, the inhibition in test [6] was 3.09%. The RAM network inhibition in test [7] is 2.46%.
For the compound `COc1ccc(NC(=O)CSc2nnc(Cn3c(=O)sc4ccccc43)n2C)cc1OC`, the results for the growth inhibition in test [1] and in test [2] were -10.7% and -14.9%, respectively. Besides, the viability increase in test [3] was -2.38%. Besides, the results for the viability in test [4] and in test [5] were 86.5% and 92.2%, respectively. For the same compound, the inhibition in test [6] is 1.91%. The RAM network inhibition in test [7] was 4.34%.
For `COc1ccc(-n2c(Cc3cccn3C)nnc2SCC(=O)N2CCCC2)cc1`, the growth inhibition in test [1] is 11.1%; in test [2], 49.5% (active). Further, the viability increase in test [3] was -0.77%. In addition, the viability is 96.1% in test [4] and 98.5% in test [5]. Besides, the inhibition in test [6] is 0.04%. The RAM network inhibition in test [7] is 0.93%.
`COc1cccc(C(=O)Nc2cc(=O)n(C)c(=O)n2C)c1OC`: the growth inhibition in test [1] is -1.72%; in test [2], -6.04%. Also, the viability increase in test [3] is -2.46%. Also, the values for the viability in test [4] and in test [5] were 105% and 98.8%, respectively. Further, in test [6], the inhibition is 1.94%. Also, in test [7], the RAM network inhibition is 1.14%.
As for `COc1ccccc1OCC(=O)Nc1ccc(S(=O)(=O)N2CCCCCC2)cc1`, the growth inhibition is -10.1% in test [1] and -4.95% in test [2]. Besides, the viability increase in test [3] was 0.4%. Moreover, the viability is 83.1% in test [4] and 82.1% in test [5]. In test [6], the inhibition is 2.08%. The RAM network inhibition in test [7] is 10.1%.
Regarding `Clc1ccc(C=NC23CN4CN(CN(C4)C2)C3)cc1`, the growth inhibition in test [1] is 8.77%; in test [2], 6.34%. Further, the viability increase in test [3] was -1.39%. The viability in test [4] is 102%; in test [5] it was 90.3%. In addition, the inhibition in test [6] is 1.11%. Further, the RAM network inhibition in test [7] was 0.19%.
Turning to `O=C(Cn1cc(C(=O)c2cccs2)c2ccccc21)NCc1ccc2c(c1)OCO2`, the growth inhibition was -5.79% in test [1] and -15.1% in test [2]. In addition, the viability increase in test [3] is -2.32%. The values for the viability in test [4] and in test [5] were 94.6% and 86.4%, respectively. Besides, the inhibition in test [6] is 1.08%. Moreover, the RAM network inhibition in test [7] is 2.74%.
In the case of `Cc1cccc(NS(=O)(=O)c2ccccc2)n1`, the growth inhibition in test [1] was -4.51%; in test [2] it was 11.2%. The viability increase in test [3] was 2.49%. Besides, the viability in test [4] is 106%; in test [5], 104%. Further, the inhibition in test [6] was 0.75%. Also, the RAM network inhibition in test [7] was 0.26%.

The values are drawn from PubChem BioAssay.
